# ChEMBL document CHEMBL5058577, “EUbOPEN Chemogenomics Library 2 (Multiplex)” (2022)
# System: Fibroblast
# Assay: Multiplex assay against human fibroblast
# Format: toxicity, cell-based
# Procedure, shortened: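 At seeding, live cells were stained with Hoechst33342, BioTracker Green Microtubule Cytoskeleton Dye, MitoTracker Red and Annexin V Alexa Fluor 680. After compound addition they were imaged on a CQ1 microscope at 37°C and 5% CO2, and CellPathfinder machine-learning gating sorted them into Hoechst high-intensity objects or normal cells, with normal cells further split into healthy, pyknosed or fragmented nuclei and pyknosed cells into mitotic or apoptotic. Tubulin, mitochondrial-mass and membrane-permeability phenotypes are given as per cents of cells with healthy nuclei.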
# [1] = 12 h, 1 µM, compound concentration 1 uM, replicate 1
# [2] = 12 h, 1 µM, compound concentration 1 uM, replicate 2
# [3] = 12 h, 10 µM, compound concentration 10 uM, replicate 1
# [4] = 12 h, 10 µM, compound concentration 10 uM, replicate 2
# [5] = 24 h, 1 µM, compound concentration 1 uM, replicate 1
# [6] = 24 h, 1 µM, compound concentration 1 uM, replicate 2
# [7] = 24 h, 10 µM, compound concentration 10 uM, replicate 1
# [8] = 24 h, 10 µM, compound concentration 10 uM, replicate 2
# [9] = 48 h, 1 µM, compound concentration 1 uM, replicate 1
# [10] = 48 h, 1 µM, compound concentration 1 uM, replicate 2
# [11] = 48 h, 10 µM, compound concentration 10 uM, replicate 1
# [12] = 48 h, 10 µM, compound concentration 10 uM, replicate 2
smiles,measurement,setting,value
CN1CCN2c3ccccc3Cc3ccccc3C2C1.Cl (stereo unspecified) [MIANSERIN HYDROCHLORIDE],Population Apoptotic (%),[1],55%
same,Population Fragmented Nuclei (%),[1],28%
same,Population Healthy Nuclei (%),[1],56%
same,Population Hoechst High Intensity Objects (%),[1],2%
same,Population Membrane Permeable-Phenotype (%),[1],1%
same,Population Mitochondria Different-Phenotype (%),[1],0%
same,Population Mitotic Cells (%),[1],45%
same,Population Normal (%),[1],97%
same,Population Pyknosed Nuclei (%),[1],14%
same,Population Tubulin-Different-Phenotype (%),[1],31%
same,Total Cell Count,[1],138
same,Population Apoptotic (%),[2],38%
same,Population Fragmented Nuclei (%),[2],27%
same,Population Healthy Nuclei (%),[2],50%
same,Population Hoechst High Intensity Objects (%),[2],4%
same,Population Membrane Permeable-Phenotype (%),[2],12%
same,Population Mitochondria Different-Phenotype (%),[2],5%
same,Population Mitotic Cells (%),[2],61%
same,Population Normal (%),[2],95%
same,Population Pyknosed Nuclei (%),[2],22%
same,Population Tubulin-Different-Phenotype (%),[2],56%
same,Total Cell Count,[2],119
same,Population Apoptotic (%),[3],55%
same,Population Fragmented Nuclei (%),[3],15%
same,Population Healthy Nuclei (%),[3],68%
same,Population Hoechst High Intensity Objects (%),[3],5%
same,Population Membrane Permeable-Phenotype (%),[3],1%
same,Population Mitochondria Different-Phenotype (%),[3],3%
same,Population Mitotic Cells (%),[3],44%
same,Population Normal (%),[3],94%
same,Population Pyknosed Nuclei (%),[3],15%
same,Population Tubulin-Different-Phenotype (%),[3],14%
same,Total Cell Count,[3],126
same,Population Apoptotic (%),[4],33%
same,Population Fragmented Nuclei (%),[4],24%
same,Population Healthy Nuclei (%),[4],48%
same,Population Hoechst High Intensity Objects (%),[4],6%
same,Population Membrane Permeable-Phenotype (%),[4],3%
same,Population Mitochondria Different-Phenotype (%),[4],7%
same,Population Mitotic Cells (%),[4],66%
same,Population Normal (%),[4],93%
same,Population Pyknosed Nuclei (%),[4],27%
same,Population Tubulin-Different-Phenotype (%),[4],40%
same,Total Cell Count,[4],116
same,Population Apoptotic (%),[5],52%
same,Population Fragmented Nuclei (%),[5],32%
same,Population Healthy Nuclei (%),[5],55%
same,Population Hoechst High Intensity Objects (%),[5],2%
same,Population Membrane Permeable-Phenotype (%),[5],0%
same,Population Mitochondria Different-Phenotype (%),[5],2%
same,Population Mitotic Cells (%),[5],47%
same,Population Normal (%),[5],97%
same,Population Pyknosed Nuclei (%),[5],12%
same,Population Tubulin-Different-Phenotype (%),[5],29%
same,Total Cell Count,[5],143
same,Population Apoptotic (%),[6],36%
same,Population Fragmented Nuclei (%),[6],30%
same,Population Healthy Nuclei (%),[6],50%
same,Population Hoechst High Intensity Objects (%),[6],3%
same,Population Membrane Permeable-Phenotype (%),[6],6%
same,Population Mitochondria Different-Phenotype (%),[6],1%
same,Population Mitotic Cells (%),[6],63%
same,Population Normal (%),[6],96%
same,Population Pyknosed Nuclei (%),[6],19%
same,Population Tubulin-Different-Phenotype (%),[6],53%
same,Total Cell Count,[6],119
same,Population Apoptotic (%),[7],61%
same,Population Fragmented Nuclei (%),[7],14%
same,Population Healthy Nuclei (%),[7],73%
same,Population Hoechst High Intensity Objects (%),[7],5%
same,Population Membrane Permeable-Phenotype (%),[7],0%
same,Population Mitochondria Different-Phenotype (%),[7],1%
same,Population Mitotic Cells (%),[7],38%
same,Population Normal (%),[7],95%
same,Population Pyknosed Nuclei (%),[7],11%
same,Population Tubulin-Different-Phenotype (%),[7],11%
same,Total Cell Count,[7],120
same,Population Apoptotic (%),[8],48%
same,Population Fragmented Nuclei (%),[8],31%
same,Population Healthy Nuclei (%),[8],47%
same,Population Hoechst High Intensity Objects (%),[8],4%
same,Population Membrane Permeable-Phenotype (%),[8],10%
same,Population Mitochondria Different-Phenotype (%),[8],5%
same,Population Mitotic Cells (%),[8],52%
same,Population Pyknosed Nuclei (%),[8],20%
same,Population Tubulin-Different-Phenotype (%),[8],53%
same,Total Cell Count,[8],127
same,Population Apoptotic (%),[9],78%
same,Population Fragmented Nuclei (%),[9],35%
same,Population Healthy Nuclei (%),[9],55%
same,Population Hoechst High Intensity Objects (%),[9],2%
same,Population Membrane Permeable-Phenotype (%),[9],0%
same,Population Mitochondria Different-Phenotype (%),[9],2%
same,Population Mitotic Cells (%),[9],21%
same,Population Normal (%),[9],97%
same,Population Pyknosed Nuclei (%),[9],9%
same,Population Tubulin-Different-Phenotype (%),[9],35%
same,Total Cell Count,[9],151
same,Population Apoptotic (%),[10],46%
same,Population Fragmented Nuclei (%),[10],36%
same,Population Healthy Nuclei (%),[10],51%
same,Population Hoechst High Intensity Objects (%),[10],3%
same,Population Membrane Permeable-Phenotype (%),[10],3%
same,Population Mitochondria Different-Phenotype (%),[10],10%
same,Population Mitotic Cells (%),[10],53%
same,Population Normal (%),[10],96%
same,Population Pyknosed Nuclei (%),[10],11%
same,Population Tubulin-Different-Phenotype (%),[10],50%
same,Total Cell Count,[10],116
same,Population Apoptotic (%),[11],57%
same,Population Fragmented Nuclei (%),[11],15%
same,Population Healthy Nuclei (%),[11],71%
same,Population Hoechst High Intensity Objects (%),[11],5%
same,Population Membrane Permeable-Phenotype (%),[11],0%
same,Population Mitochondria Different-Phenotype (%),[11],2%
same,Population Mitotic Cells (%),[11],42%
same,Population Normal (%),[11],94%
same,Population Pyknosed Nuclei (%),[11],12%
same,Population Tubulin-Different-Phenotype (%),[11],16%
same,Total Cell Count,[11],115
same,Population Apoptotic (%),[12],38%
same,Population Fragmented Nuclei (%),[12],29%
same,Population Healthy Nuclei (%),[12],55%
same,Population Hoechst High Intensity Objects (%),[12],3%
same,Population Membrane Permeable-Phenotype (%),[12],10%
same,Population Mitochondria Different-Phenotype (%),[12],1%
same,Population Mitotic Cells (%),[12],61%
same,Population Normal (%),[12],96%
same,Population Pyknosed Nuclei (%),[12],14%
same,Population Tubulin-Different-Phenotype (%),[12],37%
same,Total Cell Count,[12],125
Nc1nc(CC(=O)Nc2ccc(CCNC[C@H](O)c3ccccc3)cc2)cs1 [MIRABEGRON],Population Apoptotic (%),[1],53%
same,Population Fragmented Nuclei (%),[1],19%
same,Population Healthy Nuclei (%),[1],62%
same,Population Hoechst High Intensity Objects (%),[1],5%
same,Population Membrane Permeable-Phenotype (%),[1],0%
same,Population Mitochondria Different-Phenotype (%),[1],6%
same,Population Mitotic Cells (%),[1],46%
same,Population Normal (%),[1],94%
same,Population Pyknosed Nuclei (%),[1],18%
same,Population Tubulin-Different-Phenotype (%),[1],25%
same,Total Cell Count,[1],164
same,Population Apoptotic (%),[2],31%
same,Population Fragmented Nuclei (%),[2],27%
same,Population Healthy Nuclei (%),[2],52%
same,Population Hoechst High Intensity Objects (%),[2],4%
same,Population Membrane Permeable-Phenotype (%),[2],9%
same,Population Mitochondria Different-Phenotype (%),[2],12%
same,Population Mitotic Cells (%),[2],68%
same,Population Normal (%),[2],95%
same,Population Pyknosed Nuclei (%),[2],19%
same,Population Tubulin-Different-Phenotype (%),[2],46%
same,Total Cell Count,[2],189
same,Population Apoptotic (%),[3],46%
same,Population Fragmented Nuclei (%),[3],15%
same,Population Healthy Nuclei (%),[3],75%
same,Population Hoechst High Intensity Objects (%),[3],3%
same,Population Membrane Permeable-Phenotype (%),[3],0%
same,Population Mitochondria Different-Phenotype (%),[3],4%
same,Population Mitotic Cells (%),[3],53%
same,Population Normal (%),[3],96%
same,Population Pyknosed Nuclei (%),[3],9%
same,Population Tubulin-Different-Phenotype (%),[3],19%
same,Total Cell Count,[3],171
same,Population Apoptotic (%),[4],30%
same,Population Fragmented Nuclei (%),[4],31%
same,Population Healthy Nuclei (%),[4],41%
same,Population Hoechst High Intensity Objects (%),[4],5%
same,Population Membrane Permeable-Phenotype (%),[4],1%
same,Population Mitochondria Different-Phenotype (%),[4],3%
same,Population Mitotic Cells (%),[4],69%
same,Population Normal (%),[4],94%
same,Population Pyknosed Nuclei (%),[4],27%
same,Population Tubulin-Different-Phenotype (%),[4],45%
same,Total Cell Count,[4],137
same,Population Apoptotic (%),[5],59%
same,Population Fragmented Nuclei (%),[5],17%
same,Population Healthy Nuclei (%),[5],64%
same,Population Hoechst High Intensity Objects (%),[5],5%
same,Population Membrane Permeable-Phenotype (%),[5],1%
same,Population Mitochondria Different-Phenotype (%),[5],4%
same,Population Mitotic Cells (%),[5],40%
same,Population Normal (%),[5],94%
same,Population Pyknosed Nuclei (%),[5],18%
same,Population Tubulin-Different-Phenotype (%),[5],28%
same,Total Cell Count,[5],156
same,Population Apoptotic (%),[6],58%
same,Population Fragmented Nuclei (%),[6],27%
same,Population Healthy Nuclei (%),[6],57%
same,Population Membrane Permeable-Phenotype (%),[6],9%
same,Population Mitochondria Different-Phenotype (%),[6],7%
same,Population Mitotic Cells (%),[6],41%
same,Population Pyknosed Nuclei (%),[6],14%
same,Population Tubulin-Different-Phenotype (%),[6],45%
same,Total Cell Count,[6],179
same,Population Apoptotic (%),[7],53%
same,Population Fragmented Nuclei (%),[7],15%
same,Population Healthy Nuclei (%),[7],75%
same,Population Hoechst High Intensity Objects (%),[7],2%
same,Population Membrane Permeable-Phenotype (%),[7],0%
same,Population Mitochondria Different-Phenotype (%),[7],4%
same,Population Mitotic Cells (%),[7],46%
same,Population Normal (%),[7],97%
same,Population Pyknosed Nuclei (%),[7],8%
same,Population Tubulin-Different-Phenotype (%),[7],24%
same,Total Cell Count,[7],181
same,Population Apoptotic (%),[8],55%
same,Population Fragmented Nuclei (%),[8],29%
same,Population Healthy Nuclei (%),[8],48%
same,Population Hoechst High Intensity Objects (%),[8],4%
same,Population Membrane Permeable-Phenotype (%),[8],4%
same,Population Mitochondria Different-Phenotype (%),[8],6%
same,Population Mitotic Cells (%),[8],44%
same,Population Normal (%),[8],95%
same,Population Pyknosed Nuclei (%),[8],21%
same,Population Tubulin-Different-Phenotype (%),[8],44%
same,Total Cell Count,[8],131
same,Population Apoptotic (%),[9],76%
same,Population Fragmented Nuclei (%),[9],23%
same,Population Healthy Nuclei (%),[9],60%
same,Population Hoechst High Intensity Objects (%),[9],7%
same,Population Membrane Permeable-Phenotype (%),[9],2%
same,Population Mitochondria Different-Phenotype (%),[9],6%
same,Population Mitotic Cells (%),[9],23%
same,Population Normal (%),[9],92%
same,Population Pyknosed Nuclei (%),[9],15%
same,Population Tubulin-Different-Phenotype (%),[9],28%
same,Total Cell Count,[9],176
same,Population Apoptotic (%),[10],50%
same,Population Fragmented Nuclei (%),[10],40%
same,Population Healthy Nuclei (%),[10],52%
same,Population Hoechst High Intensity Objects (%),[10],2%
same,Population Membrane Permeable-Phenotype (%),[10],4%
same,Population Mitochondria Different-Phenotype (%),[10],10%
same,Population Mitotic Cells (%),[10],50%
same,Population Normal (%),[10],97%
same,Population Pyknosed Nuclei (%),[10],7%
same,Population Tubulin-Different-Phenotype (%),[10],32%
same,Total Cell Count,[10],195
same,Population Apoptotic (%),[11],64%
same,Population Fragmented Nuclei (%),[11],18%
same,Population Healthy Nuclei (%),[11],74%
same,Population Hoechst High Intensity Objects (%),[11],4%
same,Population Membrane Permeable-Phenotype (%),[11],0%
same,Population Mitochondria Different-Phenotype (%),[11],4%
same,Population Mitotic Cells (%),[11],35%
same,Population Normal (%),[11],95%
same,Population Pyknosed Nuclei (%),[11],7%
same,Population Tubulin-Different-Phenotype (%),[11],21%
same,Total Cell Count,[11],194
same,Population Apoptotic (%),[12],75%
same,Population Fragmented Nuclei (%),[12],39%
same,Population Healthy Nuclei (%),[12],48%
same,Population Hoechst High Intensity Objects (%),[12],3%
same,Population Membrane Permeable-Phenotype (%),[12],6%
same,Population Mitochondria Different-Phenotype (%),[12],6%
same,Population Mitotic Cells (%),[12],25%
same,Population Normal (%),[12],96%
same,Population Pyknosed Nuclei (%),[12],12%
same,Population Tubulin-Different-Phenotype (%),[12],51%
same,Total Cell Count,[12],132
